Bioassay records deposited in PubChem by Broad Institute.
ARNT TACC3 PPI: disruptors of human ARNT/TACC3 interaction; AlphaScreen His-ARNT PAS-B/GST-TACC3 binding, luminescence; TACC3 fragment carries E629A point mutation; inhibition, % at 9.99 µM; actives 0.66% (n = 390,000); AID 623870;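 active = mean inhibition of replicates at least 50% and at least half of replicates each reaching 50%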
AI-2 QS mod: modulators of Vibrio harveyi AI-2 quorum sensing system; Vibrio harveyi JMH597 AI-2 luminescence/OD600 ratio, 9 h; stronger effect = lower value; strain lacks LuxN and CqsS sensors; 0 = neutral-control median; AID 2094; activity change, % at 7.5 µM; actives 0.4% (n = 300,000); in the data active = activity change below about -75%, passing the limit was not always enough;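 note: luminescence divided by OD600 gain over 9 h not by final OD600 alone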
T cruzi inh: blocks replication of Trypanosoma cruzi. inhibition, % (test concentration not listed). T. cruzi beta-gal in NIH3T3, luminescence, 90 h. actives 1.4% (n = 300,000). AID 1885;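 active = mean inhibition across valid replicates above about 55%, limit read from the data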;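 note: signal also drops with host cell toxicity which is not excluded here; higher percent means less beta-gal luminescence so fewer parasites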
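System – NIH/3T3 host cells with β-galactosidase reporter T. cruzi · Doses – single 50 nL compound addition per well in DMSO · Reagent – 5000 T. cruzi trypomastigotes/well · Medium – Low-serum DMEM with 2% FBS · Timing – ≥90 h infection period, 3 h prior cell attachment · Evaluation – parasite load inhibition, % · Technique – GalScreen luminescence, 60 min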
HIF act: HIF pathway transcriptional activation; U2OS HRE-luciferase reporter, luminescence; normalized: DMSO 0%, desferrioxamine 100%; activation, % at 7.5 µM (by protocol); actives 0.32% (n = 300,000);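 active = mean activation of at least 10% of the iron chelator positive control signal, with at least half of replicates also reaching 10%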
Numbers stand for hits; . = inactive; / = no result given; + = active, no number. Only some compounds are listed: those with a hit (about 2% of all), similar ones and a draw of the others.

SMILES	ARNT TACC3 PPI	AI-2 QS mod	T cruzi inh	HIF act
CC[C@H](C)Cc1cn([C@@H](CCCN=C(NC(=O)OC(C)(C)C)NC(=O)OC(C)(C)C)C(=O)NCCCCCCCCCCC(=O)N2CCN(C(=O)OC(C)(C)C)CC2)nn1	.	.	59	.
COc1cc(/C=N/NC(=O)c2cccc([N+](=O)[O-])c2)cc(OC)c1O	.	.	.	.
CC1(c2ccccc2Cl)NC(=O)N(CC(=O)Nc2ccc(N3CCOCC3)cc2)C1=O (centres undefined)	.	/	/	/
COc1ccc(S(=O)(=O)Nc2ccc3c(c2)C(=O)N([C@H](C)CO)C[C@@H](C)[C@H](CN(C)C(=O)NC2CCCCC2)OCCCC[C@@H](C)O3)cc1	.	/	/	/
CCOC(=O)C1=C(C)NC2=C(C(=O)CCC2)C1c1ccc(N(C)C)cc1 (centres undefined)	+	.	.	.
CO[C@H]1CN(C)C(=O)c2ccc(NC(C)=O)cc2OC[C@@H](C)N(C(=O)Cc2ccccn2)C[C@H]1C	.	/	/	/
Cc1cccc(/C=N/NC(=O)c2ccc3c(c2)OCCO3)c1O	.	.	.	28
O=C(CN(c1cccc(C(F)(F)F)c1)S(=O)(=O)c1ccc(Cl)c([N+](=O)[O-])c1)NCc1ccccc1	.	.	.	.
CCCCSc1nc(C)cc(SCC(=O)N/N=C/c2cccc(OC)c2O)n1	.	.	.	21
O=C(Cn1cnc2cc([N+](=O)[O-])ccc2c1=O)Nc1ccc2c(c1)OCO2	.	.	55	.
O=C(N/N=C/c1cc(Cl)ccc1O)c1ccc(Br)cc1	.	/	/	/
Nn1c(SCc2ccc(F)cc2)nnc1-c1cccnc1	.	.	.	.
COc1cc(NC(=O)CN2C(=O)NC3(CCOc4ccccc43)C2=O)cc(OC)c1 (centres undefined)	.	/	/	/
C[C@H](CO)N1C[C@H](C)[C@H](CN(C)Cc2ccc3c(c2)OCO3)OCCCC[C@H](C)Oc2ccc(NC(=O)NC3CCCCC3)cc2C1=O	.	/	/	/
Cc1cccc2nc(CNC(=O)CC3C(=O)NCCN3Cc3cccc(F)c3)cn12 (centres undefined)	.	.	58	.
COc1ccc(CN2C[C@H](C)[C@@H](OC)CN(C)C(=O)c3ccc(NC(C)=O)cc3OC[C@@H]2C)cc1	.	/	/	/
O=C(NC12CC3CC(CC(C3)C1)C2)c1ccc(-c2ccc(Cl)cc2)o1	.	.	59	.
COc1ccc(NC(=S)Nc2cccc3cnccc23)cc1	15	.	.	.
O=C(C[C@H]1CC[C@H]2[C@@H](COC[C@H](O)CN2Cc2cc(F)ccc2F)O1)NCc1ccc(F)cc1	.	/	/	/
C[C@H]1CCCCO[C@@H](CN(C)C(=O)Nc2ccc(F)cc2)[C@@H](C)CN([C@@H](C)CO)C(=O)c2cc(NS(=O)(=O)c3ccc(Cl)cc3)ccc2O1	.	/	/	/
O=[N+]([O-])c1ccc(N2N=C(c3ccccc3)CC2c2ccccc2O)cc1 (centres undefined)	/	.	62.8	.
O=C1c2cccc3cccc(c23)C(=O)N1Cc1cccnc1	.	.	.	.
CC1CCN(C(=O)c2cc(-c3ccco3)on2)CC1	/	.	.	.
CCNC(=O)COc1cccc(C(=O)NCc2ccccc2)c1	.	.	.	75
Cn1nc([N+](=O)[O-])nc1Oc1ccccc1C(=O)N1CCOCC1	.	.	93.4	.
SMILES	ARNT TACC3 PPI	AI-2 QS mod	T cruzi inh	HIF act
C[C@H](CO)N1C[C@H](C)[C@H](CN(C)Cc2ccccc2)Oc2ccc(NC(=O)CCCN(C)C)cc2C1=O	.	/	/	/
CCCC(=O)Nc1ccc2c(c1)OC[C@H](C)NC[C@@H](C)[C@@H](OC)CN(C)C2=O	.	/	/	/
COc1ccc2cc3cc(C(=O)Nc4ccccc4N4CCN(C)CC4)oc3nc2c1	/	.	67	.
Fc1cccc(Cc2noc(CN3CCN(C4CCc5ccccc5C4)CC3)n2)c1 (centres undefined)	/	.	.	.
COCC#Cc1cnc2c(c1)C(=O)N([C@@H](C)CO)C[C@H](C)[C@@H](CN(C)C(C)=O)O2	.	/	/	/
COc1ccc(CN2CCCC(C(=O)c3ccc(Cl)cc3)C2)cc1Cn1cccn1 (centres undefined)	.	.	64	.
CNc1nc(N/N=C/c2cc([N+](=O)[O-])ccc2F)nc(Nc2ccccc2)n1	.	/	/	/
O=C1NN(c2ccccc2)C(=O)/C1=C\c1ccccc1	8.4	.	.	.
CC(/C=C1\SC(=Nc2cccnc2)NC1=O)=C\c1ccccc1	.	.	.	.
N#C[C@@H]1[C@@H](c2ccc(-c3cncnc3)cc2)[C@H](CO)N1C(=O)CN1CCOCC1	.	/	/	/
CCC(=O)N1C[C@@H](O)COC[C@@H]2O[C@H](CC(=O)N3CCCCC3)CC[C@H]21	.	/	/	/
CNC[C@H]1OCCCC[C@H](C)Oc2ccc(N(C)C)cc2C(=O)N([C@@H](C)CO)C[C@@H]1C	.	/	/	/
NC(=S)N/N=C/c1ccccc1OCCSc1ccc(Cl)cc1	.	.	57	.
O=C(O)c1cc(NC(=O)c2ccccc2F)cc(NC(=O)c2ccccc2F)c1	.	/	.	.
COc1cccc(/C=N/NC(=O)CNC(=O)c2ccco2)c1O	36	.	.	.
NS(=O)(=O)c1ccc(CNC(=O)/C=C/c2ccccc2[N+](=O)[O-])cc1	.	.	.	.
CC1(c2ccccc2)NC(=O)N(CC(=O)Nc2ccc(C(N)=O)cc2)C1=O (centres undefined)	.	.	.	.
COc1ccc(CC(=O)NNS(=O)(=O)c2cccc([N+](=O)[O-])c2)cc1OC	/	.	.	.
COc1cccc(/C=N/NC(=O)C(=O)Nc2ccccc2OC(F)(F)C(F)F)c1O	.	.	.	26
O=[N+]([O-])c1ccc(S(=O)(=O)c2cccc(C(F)(F)F)c2)nc1	.	.	66.2	.
CCS(=O)(=O)c1ncc(Cl)c(C(=O)Nc2ccc(S(=O)(=O)N3CCC(C)CC3)cc2)n1	.	.	62	/
CCOc1ccc(NS(=O)(=O)c2ccc(SC)cc2)cc1	.	.	.	.
Cc1nn(-c2ccccc2)c(N2CCCC2)c1/C=N/NC(=O)C1CC1	.	.	.	.
CCOC(=O)c1[nH]c2ccc(OC)cc2c1NS(=O)(=O)c1ccc(Cl)s1	.	-84.2	.	.
O=C(Nc1ccc(Cl)c(Cl)c1)Nc1nc(-c2ccccc2)cs1	.	.	64	.
CN(Cc1nc(-c2cnccn2)no1)CC1CCN(Cc2ccccc2)CC1	.	.	.	/
O=C(NCc1ccco1)c1ccc([N+](=O)[O-])o1	.	-165	73	.
CO[C@H]1CN(C)C(=O)c2cc(NC(=O)C3CC3)ccc2OC[C@@H](C)N(C(=O)CN(C)C)C[C@@H]1C	.	/	/	/
O=C(N/N=C/c1ccccc1O)C(=O)Nc1ccccn1	48	.	.	.
C[C@@H]1CN([C@@H](C)CO)C(=O)c2cc(NS(=O)(=O)c3ccccc3)ccc2O[C@@H]1CN(C)S(=O)(=O)c1ccccc1	.	/	/	/
